From PubChem BioAssay
M1 ag = activates the M1 muscarinic receptor; CHO-M1 cells, Fluo-4 calcium fluorescence, agonist mode; active compounds read high; B-score at 10 µM; 64,000 compounds, 3% hits; AID 626;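 active = fluorescence rise, raw or as B-score row- and column-corrected plate score, outside the 99.7% band of its plate's samples, either direction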
M1 antagonist = M1 muscarinic receptor (rat) antagonism | P08482 | CHO-M1 cells, Fluo-4 calcium, ACh EC80 antagonist mode; active compounds read low | B-score at 10 µM | 64,000 compounds, 3.4% hits | AID 628;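 active = calcium fluorescence response, raw or row-and-column corrected B-score, differing from the plate sample mean either way at a set confidence level, mostly lower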
Target sequence (P08482 whole entry, looked up): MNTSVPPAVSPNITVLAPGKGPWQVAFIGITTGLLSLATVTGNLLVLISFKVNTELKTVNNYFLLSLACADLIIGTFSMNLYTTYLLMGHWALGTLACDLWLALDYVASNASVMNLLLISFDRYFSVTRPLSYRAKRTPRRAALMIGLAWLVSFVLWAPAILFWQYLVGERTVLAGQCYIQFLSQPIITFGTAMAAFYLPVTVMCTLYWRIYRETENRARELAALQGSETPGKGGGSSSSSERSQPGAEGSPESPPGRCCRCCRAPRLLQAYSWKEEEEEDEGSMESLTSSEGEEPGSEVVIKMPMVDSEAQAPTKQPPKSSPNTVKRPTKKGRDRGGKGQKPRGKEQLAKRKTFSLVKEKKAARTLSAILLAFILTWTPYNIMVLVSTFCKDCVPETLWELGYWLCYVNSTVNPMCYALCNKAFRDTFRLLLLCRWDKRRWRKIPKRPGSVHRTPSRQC
D1 mod = allosteric modulators of human D1 dopamine receptor; B-score at 10 µM; 58,000 compounds, 5.9% hits; P21728; HEK293 D1, CRE-luciferase, dopamine EC30 potentiation; actives deviate in either direction;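 active = luminescence count or its row- and column-corrected plate score outside the 99.7% band of the plate's sample wells, on either side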
mHtt clearance = compounds clearing mutant huntingtin protein; HeLa Exon1htt(103Q)mCFP, aggregate imaging; zero = plate's median compound well; inhibition, % at 1.5 µM; 47,000 compounds, 0.42% hits; AID 853;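 active = inhibition of aggregate fluorescence above about 70%, also judged a hit by eye on the cell image, limit read from the data, passing the limit was not always enough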;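 note: cells exposed to compound for three days before fixation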
HEK293 NFkB inh = lowers PMA/ionomycin-induced NF-kB signal in HEK293 cells. AID 465. HEK-293 NF-kB luciferase reporter, luminescence. 62,000 compounds, 0.21% hits. inhibition, % at 3 µM;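 active = inhibition above the mean of all tested compounds plus 3 SD, cut at about 40% in these data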
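System – HEK-293 cells with stable firefly luciferase reporter driven by four HIV NF-kB elements · Doses – one dose, 3 µM · Schedule – 1 h compound pre-incubation, 16 h PMA/ionomycin at 37 °C · Technique – luminescence from luciferase substrate reagent · Measure – percent inhibition normalized per plate to DMSO and reference-inhibitor controls · Replicates – tested once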
Jurkat tox 60K = cytotoxic compounds reducing Jurkat cell viability; Jurkat E6.1 viability, ATP luminescence, 48 h; 56,000 compounds, 1.2% hits; inhibition, % at 4 µM;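 active = inhibition above the mean inhibition of all tested compounds plus 3 SD, cut at about 28% in these data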
M1 antag conf = M1 muscarinic receptor (rat) antagonism, confirmed; 1,700 compounds, 43% hits; calcium response (max-min fluorescence) at 10 µM; shares compounds with M1 antagonist; CHO-M1 cells, Fluo-4 calcium, ACh EC80 antagonism; active compounds read low; AID 677;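 active = calcium response below the same-plate mean of wells given acetylcholine alone at its 80%-effect dose, minus 3 SD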
mGluR4 antag = acts on human mGluR4 in M1 antagonist selectivity test; shares compounds with M1 antagonist; CHO-mGluR4 calcium flux, Fluo-4 fluorescence, glutamate EC80; active compounds read low; fluorescence response (max-min) at 10 µM; 1,700 compounds, 0.9% hits; AID 678;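 active = fluorescence response below the plate's average for near-maximal glutamate wells, less 3 SD of those wells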;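 note: raw unnormalized fluorescence span taken in the window right after glutamate addition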
Numbers stand for hits. Rows were chosen to be rich in hits. Some 9.5% of all compounds tested hit in one or more screens of this group.

What do the screens show for `CN(Cc1ccccc1)C(=O)CCSc1nc(-c2ccc3c(c2)OCO3)cc(C(F)(F)F)n1`?
mHtt clearance: inactive

Results for COC(=O)c1ccc(NC(=O)CCN2CCCCC2)cc1 ?
M1 ag: inactive; M1 antagonist: -1.3; D1 mod: inactive; HEK293 NFkB inh: inactive; Jurkat tox 60K: inactive; M1 antag conf: 553; mGluR4 antag: inactive

How did Cc1noc(C)c1COC(=O)c1cc(C)n(-c2ccccc2)c1C do in these assays?
M1 ag: inactive; M1 antagonist: -2.7; D1 mod: inactive; HEK293 NFkB inh: inactive; Jurkat tox 60K: inactive; M1 antag conf: inactive; mGluR4 antag: inactive

What do the screens show for `N=c1n(CCN2CCCCC2)c2ccccc2n1CC(O)c1cccc(Br)c1` (stereo unspecified)?
M1 ag: inactive; M1 antagonist: -4.1; D1 mod: inactive; mHtt clearance: inactive; HEK293 NFkB inh: inactive; Jurkat tox 60K: inactive; M1 antag conf: inactive; mGluR4 antag: inactive

How did CC(=O)Nc1nc(C(=O)Nc2c(C)n[nH]c2C)cs1 do in these assays?
M1 ag: inactive; M1 antagonist: -2.9; D1 mod: inactive; mHtt clearance: inactive; HEK293 NFkB inh: inactive; Jurkat tox 60K: inactive; M1 antag conf: inactive; mGluR4 antag: inactive

Results for O=C(CSc1cn(CCNC(=O)c2cccs2)c2ccccc12)NCc1ccccc1 ?
mHtt clearance: inactive

Results for CCCN1Cc2cccc(C(=O)Nc3ccc(N4CCN(CC)CC4)cc3)c2C1=O ?
M1 ag: inactive; M1 antagonist: -1.7; D1 mod: inactive; HEK293 NFkB inh: inactive; Jurkat tox 60K: inactive; M1 antag conf: 354; mGluR4 antag: inactive

What do the screens show for `Cc1nc2nc(C)c(CCC(=O)N3CCOCC3)c(C)n2n1`?
M1 ag: inactive; M1 antagonist: inactive; mHtt clearance: inactive; HEK293 NFkB inh: inactive; Jurkat tox 60K: inactive

How did COc1cc(CN2CCC(C(=O)N3CCCC(C)C3)CC2)cc(Br)c1O (stereo unspecified) do in these assays?
M1 ag: inactive; M1 antagonist: inactive; D1 mod: inactive; mHtt clearance: inactive; HEK293 NFkB inh: inactive; Jurkat tox 60K: inactive

How did Cc1ccc(S(=O)(=O)N(C)CC(=O)N2CCCc3ccccc32)cc1 do in these assays?
M1 ag: inactive; M1 antagonist: inactive; D1 mod: inactive; mHtt clearance: inactive; HEK293 NFkB inh: inactive; Jurkat tox 60K: inactive

How did CCc1sc(NC(=O)COC)nc1-c1ccccc1 do in these assays?
M1 ag: inactive; M1 antagonist: -5.9; HEK293 NFkB inh: inactive; Jurkat tox 60K: inactive; M1 antag conf: 456; mGluR4 antag: inactive

How did Cc1nc2ccccc2c2oc(C(=O)NCCN3CCCCC3C)cc12 (stereo unspecified) do in these assays?
M1 ag: inactive; M1 antagonist: -3.4; D1 mod: inactive; HEK293 NFkB inh: inactive; Jurkat tox 60K: inactive; M1 antag conf: 354; mGluR4 antag: inactive

How did CCCn1nc(-c2nnc(-c3ccc(C)c(C)c3)o2)c2ccccc2c1=O do in these assays?
M1 ag: inactive; M1 antagonist: inactive; D1 mod: inactive; HEK293 NFkB inh: inactive; Jurkat tox 60K: inactive

Results for CCc1ccc(N/C(SC)=C(/C#N)C(N)=O)cc1 ?
M1 ag: inactive; M1 antagonist: inactive; D1 mod: inactive; mHtt clearance: inactive; HEK293 NFkB inh: inactive

How did CCN(CC)c1ccc(C2C(C(=O)OCCOC)=C(C)NC3=C2C(=O)CCC3)cc1 (stereo unspecified) do in these assays?
M1 ag: inactive; M1 antagonist: -10; mHtt clearance: inactive; HEK293 NFkB inh: inactive; Jurkat tox 60K: inactive; M1 antag conf: 222; mGluR4 antag: inactive

Results for COc1ccc(S(=O)(=O)N(CC(=O)O)Cc2ccccc2)cc1OC ?
M1 ag: inactive; M1 antagonist: -18; D1 mod: inactive; HEK293 NFkB inh: inactive; Jurkat tox 60K: inactive; M1 antag conf: inactive; mGluR4 antag: inactive

Results for CC(=O)O[C@H]1CC[C@@]2(C)C(CCC3C2CC[C@]2(C)OC(=O)CCC32)C1 (stereo partly specified) ?
mHtt clearance: inactive
